PostGolgi ctrl – growth inhibition of yeast control strain, primary screen, counter-screen for post-Golgi transport modulator project; 98,000 tested, 5% active; inhibition, % at 10 µM; efflux-deficient yeast background strain, growth absorbance A615, 16 h
E coli WT exp – growth inhibitors of wild-type E. coli, primary screen, strain BW25113, expanded library, OD600. OD600 absorbance. growth inhibition, % at 100 µM. 98,000 tested, 0.15% active. AID 710, 2007;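 active means growth inhibition above about 50% at one test dose, limit read from the data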;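 further: growth measured after 20 h incubation at 37 °C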
PLAP act – PLAP enzyme activators, biochemical, luminescence, HTS | Alkaline phosphatase, placental type (Homo sapiens), P05187 | purified PLAP enzyme, luminescent substrate read-out; hits give high values | activation fold at 20 µM | 96,000 tested, 1.2% active; in the data active means activation fold above about 2
Target sequence (P05187 whole entry, looked up): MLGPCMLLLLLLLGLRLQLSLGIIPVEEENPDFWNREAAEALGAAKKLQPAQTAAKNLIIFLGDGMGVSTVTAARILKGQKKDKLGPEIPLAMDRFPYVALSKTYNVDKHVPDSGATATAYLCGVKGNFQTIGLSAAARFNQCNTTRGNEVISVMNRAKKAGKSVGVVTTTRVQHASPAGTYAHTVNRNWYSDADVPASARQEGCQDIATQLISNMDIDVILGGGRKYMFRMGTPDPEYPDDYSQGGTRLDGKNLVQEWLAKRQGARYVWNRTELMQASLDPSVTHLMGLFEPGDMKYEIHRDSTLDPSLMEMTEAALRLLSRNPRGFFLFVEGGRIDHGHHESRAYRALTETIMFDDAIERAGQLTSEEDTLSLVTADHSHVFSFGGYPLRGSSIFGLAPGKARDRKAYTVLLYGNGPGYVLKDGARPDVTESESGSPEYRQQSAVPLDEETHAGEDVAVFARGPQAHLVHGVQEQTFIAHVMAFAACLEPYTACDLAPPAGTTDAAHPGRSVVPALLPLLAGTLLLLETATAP
HePTP inhibitor – inhibitors of human HePTP phosphatase, primary screen, biochemical, absorbance, leukemia target | Tyrosine-protein phosphatase non-receptor type 7 (Homo sapiens), P35236 | recombinant HePTP phosphatase activity, OD absorbance | inhibition, % at 20 µM | 110,000 tested, 0.64% active; in the data active means inhibition above about 50%
PostGolgi yeast – phenotypic screen on post-Golgi transport, primary screen; post-Golgi transport phenotypic cell assay; inhibition, % at 10 µM; 98,000 tested, 0.9% active;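 further: yeast cells grown in 1536-well plates; yeast grown about 18 h at 30C before absorbance read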
tolC growth inh – growth inhibitors of E. coli tolC mutant, primary screen, strain BW25113 ΔtolC::kan, 384-well. OD615. growth inhibition, % at 10 µM (by protocol). 65,000 tested, 2.2% active;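 active means growth inhibition at or above a cutoff equal to the mean over every tested compound plus 3 SD, cut at about 60% in these data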;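 further: growth measured after 20 h incubation at 37 °C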
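signal = optical density read at 615 nm | test system = E. coli ΔtolC::kan strain BW25113 | timing = 20 h compound exposure of bacteria at 37 °C | buffer or medium = LB medium plus 50 µg/mL kanamycin | compound dosing = 10 µM final, single dose | evaluation = % inhibition of E. coli growth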
A number is an active result; i = inactive; nt = not tested or not shown. Rows were chosen to be rich in hits. Some 5.5% of all compounds tested hit in one or more screens of this group. Unless noted, no stated cut-off is given here; in the data, active means inhibition above about 30%; inactive means the rest.

SMILES	PostGolgi ctrl	E coli WT exp	PLAP act	HePTP inhibitor	PostGolgi yeast	tolC growth inh
COc1ccc(NC2=CC(c3ccccc3F)N(c3ccc(OC)cc3)C2=O)cc1 (stereo not given)	nt	nt	nt	i	nt	nt
COc1cc(C(=O)NCCc2nc3ccccc3[nH]2)cc(OC)c1OC	nt	nt	nt	i	nt	nt
O=C(c1c(O)c2ccccc2oc1=O)C1CCC1	i	i	i	i	i	i
CS(=O)(=O)N(CC(=O)Nc1ccccc1Sc1ccccc1)c1cccc(Br)c1	41.3	i	i	nt	i	nt
Cc1ccc(-c2cc(C(=O)NC3=NCCS3)c3cc(Br)ccc3n2)o1	i	i	i	i	i	i
Cn1c(=O)[nH]c(=O)c2c1nc(N1CCC(Cc3ccccc3)CC1)n2Cc1ccccc1	i	i	i	i	i	i
COc1ccccc1NC(=O)CN(C)S(=O)(=O)c1ccc(F)cc1	i	i	i	i	i	i
Cc1ccccc1NS(=O)(=O)c1cc(C(=O)NCCSC2CCCCC2)ccc1C	i	i	i	nt	i	nt
C=CCNC(=O)/C=C/c1cc(OC)ccc1OC	nt	nt	nt	i	nt	nt
Cc1ccc(C(=O)NCCNc2ccc([N+](=O)[O-])cc2Cl)o1	nt	nt	nt	i	nt	nt
Cc1cc(C)c(CSc2ncc(-c3ccc([N+](=O)[O-])cc3)[nH]2)c(C)c1	48.5	i	i	nt	i	nt
O=C(COc1ccccc1)Nc1cccc(-c2nc3cc4ccccc4cc3[nH]2)c1	i	i	i	nt	45.4	nt
CC(C)(Oc1ccc(Cl)cc1)C(=O)N/N=C/c1cn[nH]c1-c1ccccc1	i	i	2.8	nt	i	nt
CCOC(=O)c1ccccc1NC(=O)c1cnn2c1NC(c1ccccc1)CC2C(F)(F)F (stereo not given)	nt	nt	nt	i	nt	nt
O=C(Nc1ccc(Br)cc1)c1cccnc1N1CCCCC1	32	i	i	nt	i	nt
O=S(=O)(c1cccc(-c2nc3ccccc3s2)c1)N1CCCC1	33.8	i	i	i	i	i
COCCn1c(SCC(=O)N2CCCC2)nnc1C(C)C	i	i	i	i	i	i
CC(C)OC(=O)c1c2nc3ccccc3nc2n2c1[nH]c(=O)c1ccccc12	71	i	i	i	34	i
c1ccc(Cn2nnc3c(N4CCc5ccccc5C4)ncnc32)cc1	30	i	i	i	i	i
COc1ccc(C2C(C(=O)N3CCCC3)CC(=O)N2c2ccc(OC)cc2)cc1 (stereo not given)	38	i	i	i	i	i
CC(=O)C1=C(O)C(=O)N(CCN(C)C)C1c1ccc2c(c1)OCO2 (stereo not given)	nt	nt	nt	i	nt	nt
COC(=O)C1=CN(Cc2cccs2)C=C(C(=O)OC)C1c1cc(OC)c(OC)c(OC)c1	nt	nt	nt	i	nt	nt
COc1ccc(NC(=O)c2ccc(Cl)c(S(=O)(=O)N3CCc4ccccc4C3)c2)cn1	45	i	i	i	i	62
COc1ccccc1NC(=O)N(Cc1ccccc1)c1ccccn1	45	i	i	i	i	i
Cc1ccc(C2CC(C(F)(F)F)n3nc(C(=O)N4CCN(Cc5ccccc5)CC4)cc3N2)cc1 (stereo not given)	nt	nt	nt	i	nt	nt
SMILES	PostGolgi ctrl	E coli WT exp	PLAP act	HePTP inhibitor	PostGolgi yeast	tolC growth inh
Cc1cc(C(=O)Nc2ccc(NC(=O)C(=O)O)cc2)c(C)o1	nt	nt	nt	i	nt	nt
NC(=O)c1cccc(NC(=O)/C=C/C(=O)O)c1	nt	nt	nt	i	nt	nt
Cc1cc2ncn(-c3ncnc4sc5c(c34)CCC(C)C5)c2cc1C (stereo not given)	69.8	i	i	nt	i	nt
Cc1ccc2nc(NC(=O)C3CCN(S(=O)(=O)c4cccs4)CC3)sc2c1	44	i	i	i	38	i
COc1ccccc1/C=N/N=C1/NC(=O)C(CC(=O)Nc2ccccc2C(F)(F)F)S1 (stereo not given)	nt	nt	nt	i	nt	nt
O=C(c1ccc(Cl)cc1)N1CCC(O)(CSc2ccc(Cl)cc2)CC1	45	i	i	nt	i	nt
COc1ccc(C(NC(=O)c2ccccc2C)NC(=O)c2ccccc2C)cc1OC	nt	nt	nt	i	nt	nt
O=C(Nc1ccc(-c2ccccc2)cc1)c1cccnc1	nt	nt	nt	i	nt	nt
COc1ccc(C2=NN(CN3C(=O)C(=O)c4ccccc43)C(c3ccc(Br)cc3)C2)cc1 (stereo not given)	31.9	i	i	nt	i	nt
CCOc1ccc(S(=O)(=O)Nc2cccc(Cl)c2)cc1	nt	nt	nt	i	nt	73
CC(=O)Nc1ccc(OC(=O)c2cccc([N+](=O)[O-])c2)cc1	nt	nt	nt	i	nt	nt
Cc1cc(-c2cc(Cl)ccc2O)n[nH]1	nt	nt	nt	i	nt	nt
COc1c(N2CCN(C(=S)Nc3ccc(F)cc3)C(C)C2)c(F)cc2c(=O)c(C(=O)O)cn(C3CC3)c12 (stereo not given)	i	99	i	nt	i	nt
Oc1ccccc1-c1cc(-c2cccc(F)c2)n[nH]1	i	i	i	i	i	100
CCOc1ccc2nc(NC(=O)C(CC)Sc3nc(C)cc(=O)[nH]3)sc2c1 (stereo not given)	i	i	i	i	i	67
COC(=O)c1cn(-c2ccccc2)nc1-c1ccncc1	i	i	i	nt	i	nt
Cc1nn2c(-c3ccc(Cl)cc3Cl)nnc2s1	34	i	i	i	i	i
CCOC(=O)c1cn(CC)c2cc(N3CCCCC3)c(F)cc2c1=O	nt	nt	nt	i	nt	100
O=c1c(N=Nc2ccc(F)cc2)c(-c2ccccc2)[nH]n1-c1nc(-c2ccccc2)cs1	nt	nt	nt	i	nt	nt
Cc1cccc2cc(CN(Cc3ccco3)C(=O)NC3CCCCC3)c(=O)[nH]c12	41	i	i	i	i	64
CCCC1(O)C(C)C(c2ccccc2)NC(c2ccccc2)C1C (stereo not given)	nt	nt	nt	i	nt	nt
Cc1cccc(OCCn2cc(C=C3C(=O)NC(=S)NC3=O)c3ccccc32)c1	nt	nt	nt	i	nt	nt
O=C(Nc1ccc2nc(-c3ccccc3)[nH]c2c1)c1cccs1	i	i	i	nt	i	nt
CCOC(=O)c1[nH]cnc1C(=O)Nc1ccncc1	i	i	2.5	i	i	i
CCOC(=O)C1=C(C)N=c2s/c(=C3\C(=O)N(CC(N)=O)c4ccccc43)c(=O)n2C1c1ccccc1 (stereo not given)	nt	nt	nt	i	nt	nt
SMILES	PostGolgi ctrl	E coli WT exp	PLAP act	HePTP inhibitor	PostGolgi yeast	tolC growth inh
CC(=O)CC(C)(C)Nc1ccccc1	nt	nt	nt	i	nt	nt
O=C(Nc1nc2ccc3ccccc3c2s1)c1ccc(Cl)s1	nt	nt	nt	104.2	nt	nt
Nc1c(C(=O)NCc2ccco2)sc2nc(N3CCOCC3)c3c(c12)CCCC3	33	i	i	i	i	i
Cc1ccc2oc3c(c(=O)c2c1)C(c1cccc(Br)c1)N(Cc1ccco1)C3=O (stereo not given)	42	i	i	i	i	i
CCN(CC)c1nc2ccccc2nc1-n1nc(C)cc1C	42.8	i	i	nt	i	nt
COc1ccc2c(c1)/C(=N/OC(=O)c1ccc(OC)c(OC)c1)CCC2	nt	nt	nt	i	nt	nt
CCCc1c(C(=O)OCC)[nH]c2c1C(=O)CCC2	i	i	i	i	i	i
COc1ccc(-c2cnc(N)n2CC2CCCO2)cc1 (stereo not given)	i	i	i	i	i	64
CC(C)(C)NC(=O)C(c1ccccn1)N(C(=O)c1ccc2c(c1)OCCO2)C1CCCC1 (stereo not given)	31	i	i	i	i	i
O=C(CSc1nc(Nc2ccccc2)nc(N2CCOCC2)n1)N1CCCC1	i	i	i	i	i	i
